# Screening results from PubChem.
# Only a selection was taken, and hits are over-represented in it overall.
# UPR XBP1 act: adaptive UPR (XBP1) activation; CHO-XBP1 luciferase reporter, IRE1-XBP1 UPR activation, luminescence; percent of tunicamycin response, DMSO as zero; actives 0.33% (n = 330,000); activation, % at 20 µM;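 active means versus positive control, 20 µM dose yields 30% or more activation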;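 further: 100% = tunicamycin at 10 µg/mL and 0% = DMSO only wells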
#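 Material – CHO cell line with stable XBP1 luciferase reporter · Buffer or medium – F12 plus 10% FBS · Compound – single point, 20 µM final compound, 1% DMSO · Schedule – 16-18 h cell attachment at 37 °C, then 6 h compound exposure · Signal – Steady-Glo luminescence read · Benchmarks – high control tunicamycin 10 µg/mL final, low control DMSO vehicle only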
# Jurkat NFkB inh: inhibitors of the PMA/ionomycin-induced NF-kB reporter in Jurkat cells; PMA/ionomycin-induced NF-kB luciferase reporter, luminescence; inhibition, % at 4 µM; actives 0.53% (n = 330,000); AID 435003; in the data active means inhibition above about 50%
# UPR CHOP act: apoptotic UPR (CHOP) activation; CHO-CHOP luciferase reporter, luminescence; percent of tunicamycin response over DMSO baseline; activation, % at 10 µM; actives 0.34% (n = 330,000); AID 449763;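 active means at 10 µM dose, activation of 40% or more, normalized to positive control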;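 further: 100% = tunicamycin at 10 µg/mL and 0% = DMSO alone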
#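 Dosing – one dose, 10 µM in 0.5% DMSO · System – CHO-CHOP cells, stable luciferase reporter of PERK-eIF2a-CHOP signalling · Input – 500 cells/well · Control set – tunicamycin 10 µg/mL final as positive, DMSO-only wells as negative · Timing – 6 h compound treatment, 37 °C · Measure – % activation vs tunicamycin · Technique – luminescence read with Steady-Glo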
# CHOP inh: CHOP inhibition in unfolded protein response. actives 3.8% (n = 220,000). AID 2732. CHO-K1 CHOP-promoter luciferase, tunicamycin-induced, 15-18 h. inhibition, % at 10 µM;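 active means compounds that reduced the stress-induced luciferase reporter signal by more than about 70% of percent inhibition, limit read from the data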;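 further: 0% = tunicamycin plus vehicle and 100% = wells without tunicamycin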
# 697 NFkB inh: inhibitors of the PMA/ionomycin-induced NF-kB reporter in 697 B cells; 697 B-cell NF-kB luciferase reporter, 16 h; inhibition, % at 4 µM; actives 0.33% (n = 330,000); AID 435022; in the data active means inhibition above about 35%
# 697 NFkB conf: lowers PMA/ionomycin-induced NF-kB signal in 697 B cells | 697 B-cell NF-kB luciferase, 16 h | inhibition, % at 4 µM | actives 35% (n = 2,000) | shares compounds with 697 NFkB inh; in the data active means inhibition mostly above about 28%, no sharp cut-off; inactive means mostly below about 22%
# Active calls of the source: *; . = not tested or not shown.
SMILES,UPR XBP1 act,Jurkat NFkB inh,UPR CHOP act,CHOP inh,697 NFkB inh,697 NFkB conf
CC(C)(CN1CCCC1)NS(=O)(=O)c1ccccc1,2,-4,0,.,7,.
Cc1ccc(C(=O)CSc2ncnc3ccccc23)o1,-1,-40,1,10,-23,.
CN1C(=O)c2cccc3c(S(=O)(=O)Nc4ccccc4F)ccc1c23,-2,4,0,.,37*,34*
N[C@@H](Cc1ccccc1)C(=O)N1CCC(C(=O)NCC(=O)NCC(=O)O)CC1,-3,8,-1,.,15,.
COCCCNC(=O)COc1ccc(-c2nccc(-c3ccccn3)n2)cc1,-2,3,-4,63,53*,63*
CC(C)(C)C(=O)NNC(=O)C1CC1(c1ccccc1)c1ccccc1 (centres undefined),5,12,-1,.,7,.
COc1ccc2nc(Sc3c([N+](=O)[O-])nc(C)n3Cc3ccccc3)[nH]c2c1,0,-9,1,-61,39*,47*
O=C(Nc1ccccc1Cl)N1CCN(c2ccc3nnc(-c4ccc(F)cc4)n3n2)CC1,0,18,-1,38,36*,17
COc1cc(/C=N/NC(=O)c2cccc([N+](=O)[O-])c2)ccc1OCc1ccccc1,5,-59,4,-5,-5,.
O=C(CN1C(=O)c2ccccc2S1(=O)=O)c1ccc(OC(F)F)cc1,-9,17,-7,.,40*,36*
O=C(O)CCCC(=O)Nc1cccc(-c2nc3ccccc3[nH]2)c1,0,0,-1,-17,17,.
Cc1ccc(CC(=O)CCc2ccccc2)cc1,4,-8,4,.,-11,.
Nc1ccc(-c2ncc(-c3ccccc3)o2)cc1,-10,-124,-6,.,40*,-6
Cc1cccc2sc(NC(=O)CSc3nc4ccccc4o3)nc12,-4,6,-1,68,5,.
CC1Cc2ccccc2N1S(=O)(=O)c1cnc(Cl)c(Br)c1 (centres undefined),-2,14,4,-6,40*,35*
CN(CC(=O)NC1CCN(Cc2ccccc2)CC1)S(=O)(=O)c1ccc(Br)s1,-4,18,1,.,0,.
CCOc1ccc(-c2cc(CCCC(=O)NCc3ccco3)no2)cc1,-4,-20,-4,84*,57*,46*
Cc1cc(C)cc(OCc2nnc(SCC(=O)c3ccccc3)o2)c1,0,5,2,51,46*,45*
O=C(CN1C(=O)c2ccccc2S1(=O)=O)c1ccc(Cl)cc1Cl,-9,-14,-9,.,74*,74*
COC(=O)c1c(NC(=O)CC2Sc3ccc(C(F)(F)F)cc3NC2=O)sc(C)c1C (centres undefined),1,4,0,23,-16,.
COC(=O)[C@@]1(Cc2ccc(OC)cc2)[C@@H]2C(=CC(=O)[C@H]2CC(=O)C(=O)N(C)C)CN1C(=O)c1ccccc1,-3,4,-1,22,8,.
CCOC(=O)C(NC(C)=O)C(=O)Nc1ccc(C)cc1C (centres undefined),-3,2,2,2,14,.
COc1ccc(-c2ccoc2)cc1[C@H]1[C@H]2C=CC[C@@H](C)[C@@H]2C(=O)N1Cc1ccccc1,-1,6,3,41,47*,40*
Cc1nc2ccccc2c2oc(C(=O)Nc3ccc(C(C)C)cc3)cc12,2,0,0,17,-29,.
COc1ccc(S(=O)(=O)Nc2ccc(N(C)C(C)=O)cc2)cc1,0,2,-2,24,37*,19
N#Cc1ccccc1COc1ccc(/C=C/C(=O)O)cc1,-5,14,-7,53,39*,38*
Cc1ccc2ccc(C(Nc3ccccn3)c3ccccc3)c(O)c2n1 (centres undefined),2,8,3,-51,-24,.
